From ChEMBL document CHEMBL1125755, “Synthesis and structure-activity relationships of benzo[b]thienylallylamine antimycotics” (1991)
Converted amounts (≈) assume the structure as drawn.

Columns and labels:
Candida albicans [1] = assay: Evaluated in vitro for the minimum inhibitory concentration against Candida albicans 124; assay type: functional
Procedure, shortened: (§1)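 Yeast tube dilution in malt extract broth (pH 4.8), with compounds in DMSO serially diluted in the medium. Inoculum was blastospores from about 30-h shaken cultures in yeast nitrogen base at 37 °C. Growth was read after 48 h at 30 °C. MIC was the lowest concentration without macroscopically visible growth.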

Trichophyton benhamiae [2] = assay: Evaluated in vitro for the minimum inhibitory concentration against Trichophyton mentagrophytes; assay type: functional, Arthroderma benhamiae
Procedure, shortened: (§2)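 Dermatophytes were tested in glass tubes of Sabouraud's dextrose broth (pH 6.5) against DMSO-dissolved compounds serially diluted in the medium. Inoculum was taken by spatula from 21-day Kimming agar cultures grown at 30 °C. Incubation was 7 days at 30 °C. MIC was the lowest concentration showing no macroscopic fungal growth.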

Microsporum canis [3] = assay: Evaluated in vitro for the minimum inhibitory concentration against Microsporum canis.; assay type: functional; procedure, shortened: as §2
Candida parapsilosis [4] = assay: Evaluated in vitro for the minimum inhibitory concentration against Candida parapsilosis 39.; assay type: functional; conditions: Lodderomyces parapsilosis; procedure, shortened: as §1
Sporothrix schenckii [5] = assay: Evaluated in vitro for the minimum inhibitory concentration against Sporothrix schenckii.
Aspergillus fumigatus [6] = assay: In vitro minimum inhibitory concentration which is the lowest concentration at which no signs of fungal growth were detected against Aspergillus fumigatus
Aspergillus fumigatus [7] = assay: Evaluated in vitro for the minimum inhibitory concentration against Aspergillus fumigatus.
Microsporum canis [8] = assay: In vitro minimum inhibitory concentration which is the lowest concentration at which no signs of fungal growth were detected against Microsporum canis.; assay type: functional; procedure, shortened: as §2
Trichophyton benhamiae [9] = assay: In vitro minimum inhibitory concentration which is the lowest concentration at which no signs of fungal growth were detected against Trichophyton mentagrophytes.; assay type: functional, Arthroderma benhamiae; procedure, shortened: as §2
Aspergillus fumigatus [10] = assay: In vitro minimum inhibitory concentration which is the lowest concentration at which no signs of fungal growth were detected against Aspergillus fumigatus.
Candida albicans [11] = assay: In vitro minimum inhibitory concentration which is the lowest concentration at which no signs of fungal growth were detected against Candida albicans 124; assay type: functional; procedure, shortened: as §1
Sporothrix schenckii [12] = assay: In vitro minimum inhibitory concentration which is the lowest concentration at which no signs of fungal growth were detected against Sporothrix schenckii
Candida parapsilosis [13] = assay: In vitro minimum inhibitory concentration which is the lowest concentration at which no signs of fungal growth were detected against Candida parapsilosis 39.; assay type: functional; conditions: Lodderomyces parapsilosis; procedure, shortened: as §1
Aspergillus niger = assay: In vitro minimum inhibitory concentration at which no signs of fungal growth were detected against laboratory adapted strains of Aspergillus niger.; assay type: functional
Procedure, shortened: (§3)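 Inoculum of filamentous fungi harvested from 21-day-old Kimming agar cultures grown at 30 °C. Broth dilution in glass tubes with Sabouraud's dextrose broth (pH 6.5); compounds dissolved in DMSO and serially diluted in medium. Incubation at 30 °C, read after 72 h. MIC taken as the lowest concentration with no macroscopically visible growth.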

Candida albicans [14] = assay: In vitro minimum inhibitory concentration at which no signs of fungal growth were detected against clinical isolated strains of Candida albicans.; assay type: functional; procedure, shortened: as §1
Candida parapsilosis [15] = assay: In vitro minimum inhibitory concentration at which no signs of fungal growth were detected against laboratory adapted strains of Candida parapsilosis.; assay type: functional; conditions: Lodderomyces parapsilosis
Procedure, shortened: (§4)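 Yeast blastospores taken from shaken cultures about 30 h old, grown at 37 °C in yeast nitrogen base. Tube dilution used malt extract broth (pH 4.8); compounds were dissolved in DMSO and serially diluted in medium. Incubated at 30 °C and read after 48 h. MIC is the lowest concentration with no macroscopic growth.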

Candida albicans [16] = assay: In vitro minimum inhibitory concentration at which no signs of fungal growth were detected against laboratory adapted strains of Candida albicans.; assay type: functional; procedure, shortened: as §4
Arthrodermataceae [17] = assay: In vitro minimum inhibitory concentration at which no signs of fungal growth were detected against laboratory adapted strains of dermatophytes.; assay type: functional
Procedure, shortened: (§5)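 Sabouraud's dextrose broth (pH 6.5) in glass tubes; compounds dissolved in DMSO and serially diluted with medium. Incubated at 30 °C and read after 7 days. MIC is the lowest concentration with no macroscopically visible fungal growth.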

Nakaseomyces glabratus [18] = assay: In vitro minimum inhibitory concentration at which no signs of fungal growth were detected against laboratory adapted strains of Torulopsis glabrata.; assay type: functional; procedure, shortened: as §4
[19] = test system: Scopulariopsis brevicaulis; assay: In vitro minimum inhibitory concentration at which no signs of fungal growth were detected against laboratory adapted strains of Scopulariopsis brevicaulis.; assay type: functional
Procedure, shortened: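 Inoculum of this mould harvested from 21-day-old Kimming agar cultures grown at 30 °C. Compounds dissolved in DMSO and serially diluted in broth in glass tubes. Incubated at 30 °C and read after 72 h. MIC is the lowest concentration with no macroscopically detectable growth.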

Sporothrix schenckii [20] = assay: In vitro minimum inhibitory concentration at which no signs of fungal growth were detected against laboratory adapted strains of Sporotrix schenck ii.; assay type: functional; procedure, shortened: as §5
Aspergillus fumigatus [21] = assay: In vitro minimum inhibitory concentration at which no signs of fungal growth were detected against laboratory adapted strains of Aspergillus fumigatus.; assay type: functional; procedure, shortened: as §3
Arthrodermataceae [22] = assay: In vitro minimum inhibitory concentration at which no signs of fungal growth were detected against clinical isolated strains of dermatophytes.; assay type: functional; procedure, shortened: as §2
Nakaseomyces glabratus [23] = assay: In vitro minimum inhibitory concentration at which no signs of fungal growth were detected against laboratory adapted strains of Torulopsis glabrata; assay type: functional; procedure, shortened: as §4
Sporothrix schenckii [24] = assay: In vitro minimum inhibitory concentration at which no signs of fungal growth were detected against laboratory adapted strains of Sporothrix schenck ii; assay type: functional; procedure, shortened: as §5
Candida albicans [25] = assay: In vitro minimum inhibitory concentration at which no signs of fungal growth were detected against clinically isolated strains of Candida albicans.; assay type: functional; procedure, shortened: as §1
Arthrodermataceae [26] = assay: In vitro minimum inhibitory concentration at which no signs of fungal growth were detected against clinically isolated strains of dermatophytes.; assay type: functional; procedure, shortened: as §2

Compound | MIC (Candida albicans [1]) [mg/L] | MIC (Trichophyton benhamiae [2]) [mg/L] | MIC (Microsporum canis [3]) [mg/L] | MIC (Candida parapsilosis [4]) [mg/L] | MIC (Sporothrix schenckii [5]) [mg/L] | MIC (Aspergillus fumigatus [7]) [mg/L] | also measured
CN(C/C=C/C#CC(C)(C)C)Cc1cc2ccccc2s1 | > 200 | > 100 | > 100 | > 200 | > 100 |  | 
CN(C/C=C/C#CC(C)(C)C)Cc1csc2ccc(Cl)cc12 | 12.5 (≈ 37.7 µM) | 0.006 (≈ 0.0181 µM) | 0.006 (≈ 0.0181 µM) | 0.4 (≈ 1.21 µM) | 3.13 (≈ 9.43 µM) |  | MIC (Aspergillus fumigatus [6]): 0.4 mg/L (≈ 1.21 µM)
CN(C/C=C/C#CC(C)(C)C)Cc1c(Cl)sc2ccccc12 | > 200 | 0.1 (≈ 0.301 µM) | 0.1 (≈ 0.301 µM) | 6.25 (≈ 18.8 µM) | > 200 | > 200 | 
CN(C/C=C/C#CC(C)(C)C)Cc1cccc2c(C=O)csc12 |  |  |  |  |  |  | MIC (Microsporum canis [8]): 0.02 mg/L (≈ 0.0614 µM); MIC (Trichophyton benhamiae [9]): 0.05 mg/L (≈ 0.154 µM); MIC (Aspergillus fumigatus [10]): 0.4 mg/L (≈ 1.23 µM); MIC (Candida albicans [11]): 6.25 mg/L (≈ 19.2 µM); MIC (Sporothrix schenckii [12]): 1.56 mg/L (≈ 4.79 µM); MIC (Candida parapsilosis [13]): 0.4 mg/L (≈ 1.23 µM)
CN(C/C=C/C#CC(C)(C)C)Cc1csc2ccccc12.Cl | 100 | 0.01 | 0.02 | 3.13 | 3.13 | 0.8 | 
CN(C/C=C/C#CC(C)(C)C)Cc1cccc2c(Cl)csc12.Cl | 0.8 | 0.0015 | 0.003 | 0.1 | 0.1 | 0.2 | MIC (Aspergillus niger): 0.02 mg/L; MIC (Candida albicans [14]): 3.13 mg/L; MIC (Candida parapsilosis [15]): 0.02 mg/L; MIC (Candida albicans [16]): 0.4 mg/L; MIC (Arthrodermataceae [17]): 0.003 mg/L; MIC (Nakaseomyces glabratus [18]): > 100 mg/L; MIC [19]: 0.05 mg/L; MIC (Sporothrix schenckii [20]): 0.1 mg/L; MIC (Aspergillus fumigatus [21]): 0.05 mg/L; MIC (Arthrodermataceae [22]): 0.02 mg/L
CN(C/C=C/C#CC(C)(C)C)Cc1cccc2scc(Cl)c12.Cl | 50 | 0.05 | 0.1 | 6.25 | 25 | 0.8 | 
CN(C/C=C/C#CC(C)(C)C)Cc1csc2c(Cl)cccc12.Cl | 25 | 0.02 | 0.05 | 1.56 | > 100 | 0.8 | 
CN(C/C=C/C#CC(C)(C)C)Cc1cccc2c(C(F)(F)F)csc12.Cl | 3.13 | 0.05 | 0.1 | 1.56 | 50 | 12.5 | 
CSc1csc2c(CN(C)C/C=C/C#CC(C)(C)C)cccc12.Cl | 6.25 | 0.02 | 0.1 | 0.8 | > 200 | 6.25 | 
CN(C/C=C/C#CC(C)(C)C)Cc1cccc2c(C#N)csc12.Cl |  |  |  |  |  |  | MIC (Microsporum canis [8]): 0.01 mg/L; MIC (Trichophyton benhamiae [9]): 0.02 mg/L; MIC (Aspergillus fumigatus [10]): 3.13 mg/L; MIC (Candida albicans [11]): 3.13 mg/L; MIC (Sporothrix schenckii [12]): 0.4 mg/L; MIC (Candida parapsilosis [13]): 0.2 mg/L
CN(C/C=C/C#CC(C)(C)C)Cc1cccc2sc(Cl)cc12.Cl | 25 | 0.006 | 0.006 | 0.2 | 6.25 | 0.2 | 
CN(C/C=C/C#CC(C)(C)C)Cc1cccc2c(Br)csc12.Cl |  |  |  |  |  |  | MIC (Microsporum canis [8]): 0.006 mg/L; MIC (Trichophyton benhamiae [9]): 0.006 mg/L; MIC (Aspergillus fumigatus [10]): 0.8 mg/L; MIC (Candida albicans [11]): 0.8 mg/L; MIC (Sporothrix schenckii [12]): 0.4 mg/L; MIC (Candida parapsilosis [13]): 0.2 mg/L
CN(C/C=C/C#CC(C)(C)C)Cc1cccc2ccccc12 [TERBINAFINE] |  |  |  |  |  |  | MIC (Aspergillus niger): 0.02 mg/L (≈ 0.0686 µM); MIC (Microsporum canis [8]): 0.006 mg/L (≈ 0.0206 µM); MIC (Nakaseomyces glabratus [23]): > 100 mg/L; MIC (Candida parapsilosis [15]): 0.8 mg/L (≈ 2.75 µM); MIC (Candida albicans [16]): 50 mg/L (≈ 172 µM); MIC (Arthrodermataceae [17]): 0.006 mg/L (≈ 0.0206 µM); MIC (Trichophyton benhamiae [9]): 0.003 mg/L (≈ 0.0103 µM); MIC (Sporothrix schenckii [24]): 0.4 mg/L (≈ 1.37 µM); MIC (Candida albicans [25]): 100 mg/L (≈ 343 µM); MIC [19]: 0.8 mg/L (≈ 2.75 µM); MIC (Aspergillus fumigatus [21]): 1.56 mg/L (≈ 5.35 µM); MIC (Aspergillus fumigatus [10]): 0.4 mg/L (≈ 1.37 µM); MIC (Candida albicans [11]): 25 mg/L (≈ 85.8 µM); MIC (Sporothrix schenckii [12]): 0.8 mg/L (≈ 2.75 µM); MIC (Candida parapsilosis [13]): 0.8 mg/L (≈ 2.75 µM); MIC (Arthrodermataceae [26]): 0.01 mg/L (≈ 0.0343 µM)

Second part, led by results:

MIC (Candida albicans [1]) [mg/L] | MIC (Trichophyton benhamiae [2]) [mg/L] | MIC (Microsporum canis [3]) [mg/L] | MIC (Candida parapsilosis [4]) [mg/L] | MIC (Sporothrix schenckii [5]) [mg/L] | MIC (Aspergillus fumigatus [7]) [mg/L] | Compound | also measured
200 (≈ 672 µM) | 0.4 (≈ 1.34 µM) | 1.56 (≈ 5.24 µM) | 100 (≈ 336 µM) | > 200 | 1.56 (≈ 5.24 µM) | CN(C/C=C/C#CC(C)(C)C)Cc1ccc2sccc2c1 | 
50 | 0.006 | 0.01 | 1.56 | 0.8 | 0.4 | CN(C/C=C/C#CC(C)(C)C)Cc1cccc2sccc12.Cl | 
> 200 | 0.05 | 0.1 | 0.2 | > 200 | 3.13 | CN(C/C=C/C#CC(C)(C)C)Cc1cc(Cl)cc2ccsc12.Cl | 
100 | 0.1 | 0.4 | 0.8 | > 200 | > 200 | CN(C/C=C/C#CC(C)(C)C)Cc1ccc(Cl)c2ccsc12.Cl | 
25 | 0.006 | 0.01 |  | 3.13 | 0.05 | CN(C/C=C/C#CC(C)(C)C)Cc1cccc2cc(F)sc12.Cl | MIC (Candida parapsilosis [13]): 6.25 mg/L
25 | 0.006 | 0.01 | 0.8 | 0.1 | 0.2 | CN(C/C=C/C#CC(C)(C)C)Cc1cccc2ccsc12.Cl | 
> 100 | 0.01 | 0.01 | 0.8 | > 100 | > 100 | CN(C/C=C/C#CC(C)(C)C)Cc1cccc2cc(Cl)sc12.Cl | 
3.13 | 0.006 | 0.006 | 0.4 | 0.1 | 0.4 | Cc1csc2c(CN(C)C/C=C/C#CC(C)(C)C)cccc12.Cl | 
0.8 | 0.0008 | 0.0015 | 0.1 | 0.05 | 0.1 | CN(C/C=C/C#CC(C)(C)C)Cc1cccc2c(F)csc12.Cl | 
